# Measurements: ChEMBL document CHEMBL1275524, “Activities of antifungal agents against yeasts and filamentous fungi: assessment according to the methodology of the European Committee on Antimicrobial Susceptibility Testing” (2008)
# How the values were obtained:
# [1] = tested on: Fusarium solani; experiment: Antifungal activity against Fusarium solani by EUCAST method; assay type: functional
# [2] = tested on: Curvularia australiensis; experiment: Antifungal activity against Bipolaris australiensis; assay type: functional
# Outline: (§1)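 Dematiaceous fungi were tested by the EUCAST spore-forming mold reference procedure: flat-bottom microdilution plates, RPMI 1640 plus 2% glucose, inoculum 2 × 105 to 5 × 10^5 CFU/ml. Endpoints were read visually at 24 and 48 h. Polyenes and azoles: 100% growth reduction vs drug-free control. CPF: minimum effective concentration. Run in duplicate and repeated twice.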
# [3] = tested on: Pichia kudriavzevii; experiment: Antifungal activity against Candida krusei by EUCAST method; assay type: functional
# Outline: (§2)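 Broth microdilution in flat-bottom plates in RPMI 1640 with 2% glucose; inoculum 0.5 × 105 to 2.5 × 10^5 CFU/ml. MICs were read spectrophotometrically at 24 h. AMB endpoint: ≥90% growth reduction vs drug-free control well. Azole and CPF endpoint: 50% reduction in optical density. MFC was taken as the lowest concentration giving 99% killing.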
# [4] = tested on: Mucor hiemalis; experiment: Antifungal activity against Mucor hiemalis; assay type: functional
# [5] = tested on: Rhizopus arrhizus; experiment: Antifungal activity against Rhizopus oryzae by EUCAST method; assay type: functional
# Outline: (§3)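 Broth microdilution following the EUCAST reference procedure for spore-forming moulds, in flat-bottom plates with RPMI 1640 plus 2% glucose. Inoculum was 2 × 10^5 to 5 × 10^5 CFU/ml. MICs were read visually at 24 and 48 h as 100% growth reduction versus a drug-free control for polyenes and azoles. MEC was used for caspofungin. Tests were run in duplicate and repeated twice.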
# [6] = tested on: Talaromyces marneffei; experiment: Antifungal activity against Penicillium marneffei; assay type: functional
# [7] = tested on: Candida parapsilosis; experiment: Antifungal activity against Candida parapsilosis by EUCAST method; assay type: functional; conditions: Lodderomyces parapsilosis; outline: as §2
# [8] = tested on: Cryptococcus gattii; experiment: Antifungal activity against Cryptococcus neoformans var. gattii; assay type: functional, Cryptococcus bacillisporus
# Outline: (§4)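 EUCAST yeast microdilution, modified for nonfermentative yeasts: plates were sealed and agitated at 350 rpm and 30°C for 48 h.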
# [9] = tested on: Fusarium solani; experiment: Antifungal activity against Fusarium solani; assay type: functional
# [10] = tested on: Aspergillus niger; experiment: Antifungal activity against Aspergillus niger; assay type: functional
# [11] = tested on: Aspergillus terreus; experiment: Antifungal activity against Aspergillus terreus by EUCAST method; assay type: functional
# [12] = tested on: Candida albicans; experiment: Antifungal activity against Candida albicans by EUCAST method; assay type: functional; outline: as §2
# [13] = tested on: Scedosporium apiospermum; experiment: Antifungal activity against Scedosporium apiospermum; assay type: functional; outline: as §3
# [14] = tested on: Meyerozyma guilliermondii; experiment: Antifungal activity against Candida guilliermondii; assay type: functional; outline: as §2
# [15] = tested on: Geotrichum candidum; experiment: Antifungal activity against Geotrichum candidum by EUCAST method; assay type: functional
# [16] = tested on: Lichtheimia corymbifera; experiment: Antifungal activity against Absidia corymbifera; assay type: functional
# [17] = tested on: Geotrichum candidum; experiment: Antifungal activity against Geotrichum candidum; assay type: functional
# [18] = tested on: Nakaseomyces glabratus; experiment: Antifungal activity against Candida glabrata by EUCAST method; assay type: functional; outline: as §2
# [19] = tested on: Aspergillus flavus; experiment: Antifungal activity against Aspergillus flavus; assay type: functional
# [20] = Antifungal activity against Cryptococcus neoformans var. neoformans; assay type: functional; conditions: Cryptococcus deneoformans; outline: as §4
# [21] = Antifungal activity against Rhizopus microsporus var. oligosporus; assay type: functional; outline: as §3
# [22] = tested on: Lomentospora prolificans; experiment: Antifungal activity against Scedosporium prolificans; assay type: functional; outline: as §3
# [23] = tested on: Cunninghamella; experiment: Antifungal activity against Cunninghamella species by EUCAST method; assay type: functional
# [24] = tested on: Trichosporon asahii; experiment: Antifungal activity against Trichosporon asahii by EUCAST method; assay type: functional
# Outline: (§5)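 Nonfermentative yeasts were tested by the EUCAST microdilution recommendations with one change: plates were sealed and agitated at 350 rpm and 30°C for 48 h.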
# [25] = tested on: Curvularia lunata; experiment: Antifungal activity against Curvularia lunata; assay type: functional
# [26] = tested on: Candida tropicalis; experiment: Antifungal activity against Candida tropicalis; assay type: functional; outline: as §2
# [27] = tested on: Pichia kudriavzevii; experiment: Antifungal activity against Candida krusei; assay type: functional
# Outline: (§6)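 EUCAST broth microdilution for yeasts in flat-bottom plates, RPMI 1640 with 2% glucose, inoculum 0.5 × 105 to 2.5 × 10^5 CFU/ml. […] MFC is the lowest concentration giving 99% killing.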
# [28] = tested on: Curvularia australiensis; experiment: Antifungal activity against Bipolaris australiensis by EUCAST method; assay type: functional; outline: as §1
# [29] = tested on: Rhizomucor; experiment: Antifungal activity against Rhizomucor species; assay type: functional
# [30] = tested on: Cunninghamella; experiment: Antifungal activity against Cunninghamella species; assay type: functional
# [31] = Antifungal activity against Rhizopus microsporus var. oligosporus by EUCAST method; assay type: functional; outline: as §3
# [32] = tested on: Candida albicans; experiment: Antifungal activity against Candida albicans; assay type: functional; outline: as §2
# [33] = tested on: Rhizopus arrhizus; experiment: Antifungal activity against Rhizopus oryzae; assay type: functional; outline: as §3
# [34] = Antifungal activity against Cryptococcus neoformans var. neoformans by EUCAST method; assay type: functional; conditions: Cryptococcus deneoformans; outline: as §4
# [35] = tested on: Penicillium sp.; experiment: Antifungal activity against Penicillium species by EUCAST method; assay type: functional
# [36] = tested on: Aspergillus terreus; experiment: Antifungal activity against Aspergillus terreus; assay type: functional
# [37] = tested on: Talaromyces marneffei; experiment: Antifungal activity against Penicillium marneffei by EUCAST method; assay type: functional
# [38] = tested on: Rhizopus; experiment: Antifungal activity against Rhizopus species; assay type: functional; outline: as §3
# [39] = tested on: Absidia; experiment: Antifungal activity against Absidia species by EUCAST method; assay type: functional
# [40] = tested on: Sporothrix schenckii; experiment: Antifungal activity against Sporothrix schenckii by EUCAST method; assay type: functional; outline: as §3
# [41] = tested on: Absidia; experiment: Antifungal activity against Absidia species; assay type: functional
# [42] = tested on: Clavispora lusitaniae; experiment: Antifungal activity against Candida lusitaniae by EUCAST method; assay type: functional; outline: as §2
# [43] = tested on: Trichosporon inkin; experiment: Antifungal activity against Trichosporon inkin by EUCAST method; assay type: functional; outline: as §5
# [44] = tested on: Aspergillus fumigatus; experiment: Antifungal activity against Aspergillus fumigatus by EUCAST method; assay type: functional
# [45] = tested on: Rhizomucor; experiment: Antifungal activity against Rhizomucor species by EUCAST method; assay type: functional; outline: as §3
# [46] = tested on: Aspergillus fumigatus; experiment: Antifungal activity against Aspergillus fumigatus; assay type: functional
# [47] = tested on: Candida tropicalis; experiment: Antifungal activity against Candida tropicalis by EUCAST method; assay type: functional; outline: as §2
# [48] = tested on: Clavispora lusitaniae; experiment: Antifungal activity against Candida lusitaniae; assay type: functional; outline: as §2
# [49] = tested on: Lichtheimia corymbifera; experiment: Antifungal activity against Absidia corymbifera by EUCAST method; assay type: functional
# [50] = tested on: Penicillium sp.; experiment: Antifungal activity against Penicillium species; assay type: functional
# [51] = tested on: Trichosporon inkin; experiment: Antifungal activity against Trichosporon inkin; assay type: functional; outline: as §5
# [52] = tested on: Sporothrix schenckii; experiment: Antifungal activity against Sporothrix schenckii; assay type: functional; outline: as §3
# [53] = tested on: Cryptococcus gattii; experiment: Antifungal activity against Cryptococcus neoformans var. gattii by EUCAST method; assay type: functional, Cryptococcus bacillisporus; outline: as §4
# [54] = tested on: Candida parapsilosis; experiment: Antifungal activity against Candida parapsilosis; assay type: functional; conditions: Lodderomyces parapsilosis; outline: as §2
# [55] = tested on: Aspergillus flavus; experiment: Antifungal activity against Aspergillus flavus by EUCAST method; assay type: functional
# [56] = tested on: Fusarium oxysporum; experiment: Antifungal activity against Fusarium oxysporum; assay type: functional
# [57] = tested on: Saccharomyces cerevisiae; experiment: Antifungal activity against Saccharomyces cerevisiae; assay type: functional
# Outline: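 Broth microdilution following EUCAST for fermentative yeasts, in flat-bottom plates with RPMI 1640 plus 2% glucose. Inoculum was 0.5 × 10^5 to 2.5 × 10^5 CFU/ml. End points were read spectrophotometrically at 24 h: ≥90% growth reduction versus a drug-free control for amphotericin B, and 50% OD reduction for azoles and caspofungin. MFC was the lowest concentration giving 99% killing.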
# [58] = tested on: Mucor; experiment: Antifungal activity against Mucor species by EUCAST method; assay type: functional
# [59] = tested on: Rhizopus; experiment: Antifungal activity against Rhizopus species by EUCAST method; assay type: functional; outline: as §3
# [60] = tested on: Trichosporon asahii; experiment: Antifungal activity against Trichosporon asahii; assay type: functional; outline: as §5
# [61] = Antifungal activity against Rhinocladiella aquaspersa by EUCAST method; assay type: functional; outline: as §1
# [62] = tested on: Mucor hiemalis; experiment: Antifungal activity against Mucor hiemalis by EUCAST method; assay type: functional
# [63] = tested on: Fusarium oxysporum; experiment: Antifungal activity against Fusarium oxysporum by EUCAST method; assay type: functional
# [64] = tested on: Saccharomyces cerevisiae; experiment: Antifungal activity against Saccharomyces cerevisiae by EUCAST method; assay type: functional; outline: as §6
# [65] = tested on: Meyerozyma guilliermondii; experiment: Antifungal activity against Candida guilliermondii by EUCAST method; assay type: functional; outline: as §2
# [66] = tested on: Scedosporium apiospermum; experiment: Antifungal activity against Scedosporium apiospermum by EUCAST method; assay type: functional; outline: as §3
# [67] = Antifungal activity against Rhinocladiella aquaspersa; assay type: functional; outline: as §1
# [68] = tested on: Aspergillus niger; experiment: Antifungal activity against Aspergillus niger by EUCAST method; assay type: functional
# [69] = tested on: Mucor; experiment: Antifungal activity against Mucor species; assay type: functional
# [70] = tested on: Curvularia lunata; experiment: Antifungal activity against Curvularia lunata by EUCAST method; assay type: functional; outline: as §1
# [71] = tested on: Nakaseomyces glabratus; experiment: Antifungal activity against Candida glabrata; assay type: functional; outline: as §2
compound,measurement,setting,value
CC[C@@H]([C@H](C)O)n1ncn(-c2ccc(N3CCN(c4ccc(OC[C@@H]5CO[C@@](Cn6cncn6)(c6ccc(F)cc6F)C5)cc4)CC3)cc2)c1=O [POSACONAZOLE],MIC,[1],1 µg/mL
same,MFC,[2],0.125 µg/mL
same,MIC,[3],0.68 µg/mL
same,MFC,[4],2 µg/mL
same,MIC,[5],1.89 µg/mL
same,MFC,[6],0.25 µg/mL
same,MIC,[7],0.05 µg/mL
same,MFC,[8],0.125 µg/mL
same,MFC,[9],> 8 µg/mL
same,MFC,[10],1 µg/mL
same,MIC,[11],0.19 µg/mL
same,MIC,[12],0.14 µg/mL
same,MFC,[13],1 µg/mL
same,MFC,[14],0.25 µg/mL
same,MIC,[15],0.37 µg/mL
same,MFC,[16],2 µg/mL
same,MFC,[17],> 8 µg/mL
same,MIC,[18],1.58 µg/mL
same,MFC,[19],0.5 µg/mL
same,MFC,[20],0.125 µg/mL
same,MFC,[21],> 8 µg/mL
same,MFC,[22],> 8 µg/mL
same,MIC,[23],2 µg/mL
same,MIC,[24],6 µg/mL
same,MFC,[25],0.5 µg/mL
same,MFC,[26],> 0.12 µg/mL
same,MFC,[27],0.5 µg/mL
same,MIC,[28],0.12 µg/mL
same,MFC,[29],> 2 µg/mL
same,MFC,[30],2 µg/mL
same,MIC,[31],5.33 µg/mL
same,MFC,[32],0.12 µg/mL
same,MFC,[33],2 µg/mL
same,MIC,[34],0.14 µg/mL
same,MIC,[35],0.05 µg/mL
same,MFC,[36],0.5 µg/mL
same,MIC,[37],0.06 µg/mL
same,MFC,[38],> 2 µg/mL
same,MIC,[39],0.33 µg/mL
same,MIC,[40],0.25 µg/mL
same,MFC,[41],0.5 µg/mL
same,MIC,[42],0.06 µg/mL
same,MIC,[43],0.28 µg/mL
same,MIC,[44],0.37 µg/mL
same,MIC,[45],2.23 µg/mL
same,MFC,[46],0.5 µg/mL
same,MIC,[47],0.12 µg/mL
same,MFC,[48],0.06 µg/mL
same,MIC,[49],0.29 µg/mL
same,MFC,[50],0.5 µg/mL
same,MFC,[51],0.5 µg/mL
same,MFC,[52],0.5 µg/mL
same,MIC,[53],0.06 µg/mL
same,MFC,[54],0.06 µg/mL
same,MIC,[55],0.21 µg/mL
same,MFC,[56],0.25 µg/mL
same,MFC,[57],> 4 µg/mL
same,MIC,[58],0.72 µg/mL
same,MIC,[59],0.78 µg/mL
same,MFC,[60],> 8 µg/mL
same,MIC,[61],0.06 µg/mL
same,MIC,[62],1.33 µg/mL
same,MIC,[63],0.12 µg/mL
same,MIC,[64],0.66 µg/mL
same,MIC,[65],0.45 µg/mL
same,MIC,[66],1 µg/mL
same,MFC,[67],0.125 µg/mL
same,MIC,[68],0.26 µg/mL
same,MFC,[69],2 µg/mL
same,MIC,[70],0.25 µg/mL
same,MFC,[71],> 4 µg/mL
